Assay [1] relates to THP-1. The experiment in a line: Antiinflammatory activity in human THP-1 macrophages assessed as increase in IL-4 level incubated for 24 hrs by ELISA based qRT-PCR analysis. The format is functional, cell-based. A digest of the protocol: (§1)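 THP-1 cells were seeded at 1 x 10⁵ cells/ml for 48 h. For macrophages, cells were differentiated with 0.01 µM PMA for 48 h; monocytes received no PMA. Cells were then given 24 h with or without 10 µg/ml LPS, plus ligands alone or with the CB2R inverse agonist JTE907 (10 µM). Cytokines were measured in 5 µL supernatant (from 1 x 10⁴ cells) by ProQuantum immunoassay, read as pg/ml from kit titration curves; n=3.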
(In general: An ELISA detects its analyte on a solid surface through an enzyme-linked reagent.)

Assay [2] concerns THP-1. Briefly: Antiinflammatory activity in human THP-1 monocytes assessed as increase in IL-4 level incubated for 24 hrs by ELISA based qRT-PCR analysis. The format is functional, cell-based. A digest of the protocol:
as §1

Assay [3] deals with Cannabinoid receptor 2 (Mus musculus, UniProt P47936). Briefly: Agonist activity at mouse CB2 receptor transfected in CHO-K1 cells assessed as beta2-arrestin recruitment incubated for 90 mins by luminescence based assay. The format is functional, cell-based. A digest of the protocol: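 PathHunter eXpress kit using mouse CB2 receptor in CHO-K1 cells. Cells were seeded 48 h before the assay in kit medium. Compounds in cell plating reagent were incubated 90 min at 37 °C, 5% CO2. Working detection solution was then added for 60 min at room temperature to read β-arrestin recruitment.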
Cannabinoid receptor 2 (Mus musculus, UniProt P47936), sequence (P47936 whole entry): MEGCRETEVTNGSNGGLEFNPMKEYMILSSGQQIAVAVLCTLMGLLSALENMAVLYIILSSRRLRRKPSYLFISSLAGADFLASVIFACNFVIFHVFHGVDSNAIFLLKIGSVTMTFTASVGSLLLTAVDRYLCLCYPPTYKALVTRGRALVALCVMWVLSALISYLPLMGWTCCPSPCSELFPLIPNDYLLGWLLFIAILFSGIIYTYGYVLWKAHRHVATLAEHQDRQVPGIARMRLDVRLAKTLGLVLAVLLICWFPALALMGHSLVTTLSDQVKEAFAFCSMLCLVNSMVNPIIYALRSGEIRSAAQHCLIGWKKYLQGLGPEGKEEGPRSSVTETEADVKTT

The test system of assay [4] is THP-1. The experiment in a line: Antiinflammatory activity in human THP-1 monocytes assessed as decrease in IL-1beta level incubated for 24 hrs by ELISA based qRT-PCR analysis. The assay is classed as functional, cell-based. A digest of the protocol: as §1
In assay [5] the test system is THP-1. Briefly: Antiinflammatory activity in human THP-1 macrophages assessed as increase in IL-10 level incubated for 24 hrs in presence of […] by ELISA based qRT-PCR analysis. The format is functional, cell-based. A digest of the protocol:
as §1

Assay [6] relates to THP-1. The experiment in a line: Antiinflammatory activity in human THP-1 macrophages assessed as increase in IL-10 level incubated for 24 hrs by ELISA based qRT-PCR analysis. The assay is classed as functional, cell-based. A digest of the protocol: as §1
Assay [7] concerns THP-1. The experiment in a line: Antiinflammatory activity in human THP-1 monocytes assessed as increase in IL-4 level incubated for 24 hrs in presence of […] by ELISA based qRT-PCR analysis. The assay is classed as functional, cell-based. A digest of the protocol: as §1
For assay [8], the system named is THP-1. The experiment in a line: Antiinflammatory activity in human THP-1 macrophages assessed as decrease in IFNgamma level incubated for 24 hrs by ELISA based qRT-PCR analysis. The format is functional, cell-based. An outline of the steps:
as §1

Assay [9] relates to THP-1. The experiment in a line: Antiinflammatory activity in human THP-1 monocytes assessed as decrease in TNFalpha level incubated for 24 hrs by ELISA based qRT-PCR analysis. The assay is classed as functional, cell-based. A digest of the protocol:
as §1

Assay [10] addresses T1, Cannabinoid receptor 2 (Homo sapiens, UniProt P34972). Briefly: Displacement of [3H]CP55940 from recombinant human CB2 receptor expressed in HEK293 cell membrane incubated for 90 mins by beta scintillation counter method. The assay is classed as cell membranes. A digest of the protocol: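 HEK293 membranes stably expressing human CB2 (50 µg protein/well) competed with 0.2 nM [3H]-CP55,940 (final) against test compound at 10⁻¹²–10⁻⁵ M in Tris-HCl 50 mM, EGTA 2.5 mM, MgCl₂ 5 mM, 0.1% fatty-acid-free BSA, pH 7.4; 90 min at 30 °C. Nonspecific binding defined with 10 µM GW405833.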

The nature of assay [11]: Metal chelating activity assessed as Fe2+-compound complex formation incubated for 15 mins by Ferrozine based assay. An outline of the steps: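 FeSO₄ (25 µM) in water incubated with or without test compound (100 µM, DMSO) for 15 min at room temperature, 300 µL final. Ferrozine then added (1 mM final), shaken 15 min at room temperature. Absorbance of the ferrozine–Fe(II) magenta complex read at 562 nm; chelation seen as reduced complex formation.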

The target in a further assay is Cannabinoid receptor 1 (Homo sapiens, UniProt P21554). The experiment in a line: […] human CB1 receptor in CHO cells incubated for 15 mins by plate reader analysis relative to control. The format is cell-based. An outline of the steps:
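CHO-CB1 C3 cells (human CB1) were seeded at 8000 cells/well in medium with dialyzed FBS and preincubated 15 min at 37 °C. Compounds or the CP55940 control were added for 15 min at 37 °C, then forskolin 10 µM for 5 min. cAMP was read by HTRF after 1 h at room temperature (λex 320 nm, λem 620-665 nm).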

The target of assay [12] is T1, Cannabinoid receptor 2. Briefly: Agonist activity at human CB2 receptor overexpressed in CHO-K1 cells assessed as cAMP level incubated for 30 mins by luminescence based assay. The assay is classed as functional, cell-based. An outline of the steps: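 CHO-K1 cells overexpressing human CB2R were plated at 30 000 cells/well and held overnight at 37 °C, 5% CO2. Test samples were added as dose–response solutions with NKH-477 to stimulate adenylate cyclase, then incubated 30 min at 37 °C. cAMP was detected by luminescence after cell lysis. Values were normalized to NKH-477 alone as 100% response. Three independent experiments were run in triplicate.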

The test system of assay [13] is THP-1. The experiment in a line: Antiinflammatory activity in human THP-1 monocytes assessed as increase in IL-10 level incubated for 24 hrs in presence of […] by ELISA based qRT-PCR analysis. The assay is classed as functional, cell-based. An outline of the steps: as §1
Assay [14] relates to THP-1. Briefly: Antiinflammatory activity in human THP-1 monocytes assessed as decrease in IFNgamma level incubated for 24 hrs in presence of […] by ELISA based qRT-PCR analysis. The format is functional, cell-based. An outline of the steps: as §1
Assay [15] deals with T2, Fatty-acid amide hydrolase 1 (Homo sapiens, UniProt O00519).
T2 sequence (O00519 whole entry): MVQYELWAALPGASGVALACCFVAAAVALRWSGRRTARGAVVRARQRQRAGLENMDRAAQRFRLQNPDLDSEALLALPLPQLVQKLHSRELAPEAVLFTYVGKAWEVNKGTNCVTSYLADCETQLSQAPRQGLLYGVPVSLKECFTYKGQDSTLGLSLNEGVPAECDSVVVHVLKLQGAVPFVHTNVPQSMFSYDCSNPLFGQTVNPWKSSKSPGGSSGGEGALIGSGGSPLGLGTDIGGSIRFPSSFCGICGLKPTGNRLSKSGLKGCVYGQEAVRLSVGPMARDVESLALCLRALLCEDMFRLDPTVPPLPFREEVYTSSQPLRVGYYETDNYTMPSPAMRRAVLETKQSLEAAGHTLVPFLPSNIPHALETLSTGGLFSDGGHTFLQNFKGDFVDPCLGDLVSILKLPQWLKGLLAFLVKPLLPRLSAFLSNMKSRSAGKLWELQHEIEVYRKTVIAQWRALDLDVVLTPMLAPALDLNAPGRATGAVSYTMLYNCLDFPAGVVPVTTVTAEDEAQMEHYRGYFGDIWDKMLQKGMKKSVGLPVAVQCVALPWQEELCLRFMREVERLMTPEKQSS
The experiment in a line: Inhibition of recombinant human FAAH using AMC-AA as substrate preincubated for 10 mins followed by substrate addition measured after 2 hrs by fluorometric assay. A digest of the protocol: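 Human recombinant FAAH preincubated with inhibitor at various concentrations in Tris-HCl 125 mM, Na₂EDTA 1 mM, pH 9.0, 10 min at room temperature with shaking. AMC-AA substrate then added (1 µM final); fluorescence read every 30 s for 2 h at 37 °C (ex 340/em 450 nm). Percent inhibition from no-inhibitor controls and no-enzyme blanks; IC50 from at least three independent runs in triplicate.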

Assay [16] relates to THP-1. Briefly: Antiinflammatory activity in human THP-1 macrophages assessed as decrease in TNFalpha level incubated for 24 hrs in presence of […] by ELISA based qRT-PCR analysis. The format is functional, cell-based. A digest of the protocol:
as §1

The values that follow come from ChEMBL document CHEMBL5316280, “Development of N-(1-Adamantyl)benzamides as Novel Anti-Inflammatory Multitarget Agents Acting as Dual Modulators of the Cannabinoid CB2 Receptor and Fatty Acid Amide Hydrolase” (J Med Chem, 2023).

Calls of active or inactive are those of the source. The rule behind the calls is not given here.

T1 sequence (P34972 whole entry): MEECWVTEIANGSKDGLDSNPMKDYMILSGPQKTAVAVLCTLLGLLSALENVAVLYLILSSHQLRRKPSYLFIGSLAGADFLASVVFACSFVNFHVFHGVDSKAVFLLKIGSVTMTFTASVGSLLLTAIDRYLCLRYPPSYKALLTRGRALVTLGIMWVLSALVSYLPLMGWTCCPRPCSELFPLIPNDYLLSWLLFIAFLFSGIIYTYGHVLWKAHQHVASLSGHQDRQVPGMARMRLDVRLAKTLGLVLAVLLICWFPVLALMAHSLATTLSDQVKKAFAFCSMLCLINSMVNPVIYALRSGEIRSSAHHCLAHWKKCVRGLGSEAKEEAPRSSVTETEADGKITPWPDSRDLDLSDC
Cannabinoid receptor 1, sequence (P21554 whole entry): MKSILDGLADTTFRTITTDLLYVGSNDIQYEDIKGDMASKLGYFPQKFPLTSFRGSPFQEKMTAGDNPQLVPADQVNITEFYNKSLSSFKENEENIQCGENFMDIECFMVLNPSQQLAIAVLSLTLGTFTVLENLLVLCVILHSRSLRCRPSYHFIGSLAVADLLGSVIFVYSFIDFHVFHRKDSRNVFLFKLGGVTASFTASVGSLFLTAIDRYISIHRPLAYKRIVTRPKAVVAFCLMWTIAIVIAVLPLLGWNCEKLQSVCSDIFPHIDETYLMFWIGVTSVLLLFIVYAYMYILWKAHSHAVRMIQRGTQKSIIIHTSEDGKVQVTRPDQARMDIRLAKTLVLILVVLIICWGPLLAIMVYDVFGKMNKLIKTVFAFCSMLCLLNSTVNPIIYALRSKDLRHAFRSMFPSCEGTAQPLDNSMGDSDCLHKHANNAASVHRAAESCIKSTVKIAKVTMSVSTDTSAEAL

One may read the EC50 as the concentration needed to bring the measured effect to its halfway point. The term Ki denotes the equilibrium dissociation constant of an inhibitor or competing ligand from its target. One may read the Emax as the greatest response seen or fitted, relative to the assay's reference. By IC50 is commonly meant the concentration that gives 50% inhibition. For `CCCCCOc1ccccc1C(=O)NC12CC3CC(CC(C3)C1)C2`, the outcome (in the assay with THP-1 [1]; with THP-1 [2]; in the assay with THP-1 [6]; with THP-1 [8]; in the assay with THP-1 [9]; in [11]) was Active. The EC50 worked out at 23.8 nM on Cannabinoid receptor 2 [3] and 86.9 nM at Cannabinoid receptor 2 [12]. The outcome in the assay with THP-1 [4], in the assay with THP-1 [5], in the assay with THP-1 [7], with THP-1 [13], in the assay on THP-1 [14] and in the assay on THP-1 [16] was inactive. Further, the Ki on Cannabinoid receptor 2 [10] is 10.8 nM. Further, the Emax on Cannabinoid receptor 1 was 100%. For the same compound, the IC50 in assay [15] came out at 6200 nM.

In the case of `O=C(NC12CC3CC(CC(C3)C1)C2)c1ccccc1OCc1ccccc1`, the result with THP-1 [1], in the assay with THP-1 [2], with THP-1 [4], in the assay on THP-1 [6], with THP-1 [8] and with THP-1 [9] was Active. Besides, the outcome in [11] was Active. Moreover, the EC50 at Cannabinoid receptor 2 [3] is 51.8 nM; at Cannabinoid receptor 2 [12], 124 nM. Further, the result in the assay with THP-1 [5], in the assay on THP-1 [7], with THP-1 [13], in the assay on THP-1 [14] and in the assay on THP-1 [16] was inactive. Moreover, the Ki on Cannabinoid receptor 2 [10] is 14.8 nM. In addition, the Emax on Cannabinoid receptor 1 was 100%. Moreover, the IC50 in [15] amounted to 4000 nM.

Consider `O=C(NC12CC3CC(CC(C3)C1)C2)c1ccccc1OCC1CCCCC1`, for which the result with THP-1 [1], in the assay on THP-1 [2], in the assay on THP-1 [4], with THP-1 [6], with THP-1 [8] and with THP-1 [9] was Active. For the same compound, in assay [11], the outcome was Active. Also, the EC50 turned out to be 10.7 nM at Cannabinoid receptor 2 [3] and 283 nM on Cannabinoid receptor 2 [12]. Also, the outcome with THP-1 [5], in the assay on THP-1 [7], in the assay with THP-1 [13], with THP-1 [14] and in the assay with THP-1 [16] was inactive. For the same compound, the Ki on Cannabinoid receptor 2 [10] stood at 20.1 nM. Further, the Emax on Cannabinoid receptor 1 stood at 75%. The IC50 in assay [15] stood at 3400 nM.
